ChEMBL document CHEMBL3407373, “Design, synthesis and evaluation of a novel class of glucosamine mimetic peptides containing 1,3-dioxane” (2015)
Where a name gives a salt, the structure may show the parent alone.

Each compound was assayed on Mus musculus (assay: Antiinflammatory activity against ICR mouse ear edema model assessed as inhibition of xylene-induced edema at 0.1 umol/kg, po administered 30 mins prior to xylene challenge measured after 2 hrs relative to vehicle-treated control).
Type: functional
Summary of the method: (§1)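 Male ICR mice (18-20 g), 12/12 h light/dark, free food and water, acclimated 1 day; groups of twelve. Test agents were given by oral gavage as suspensions in 0.5% CMC, with CMC alone as vehicle control, 30 min before xylene was applied to both surfaces of the right ear; the left ear served as control. At 2 h, mice were decapitated and 8.0 mm ear biopsies were punched and weighed; edema = right minus left weight.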

SMILES	inhibition in vivo at 0.1 µmol/kg
CC[C@H](C)[C@H](NCCC1OCC(C)(C)CO1)C(=O)N[C@H]1C(O)O[C@H](CO)[C@@H](O)[C@@H]1O (some centres not stated)	44.3%

What follows are compounds tested on Mus musculus (assay: Antiinflammatory activity against ICR mouse ear edema model assessed as inhibition of xylene-induced edema at 1 umol/kg, po administered 30 mins prior to xylene challenge measured after 2 hrs relative to vehicle-treated control).
Type: functional
Summary of the method: as §1

SMILES	inhibition in vivo at 1 µmol/kg
CC[C@H](C)[C@H](NCCC1OCC(C)(C)CO1)C(=O)N[C@H]1C(O)O[C@H](CO)[C@@H](O)[C@@H]1O (some centres not stated)	70.8%

What follows are compounds tested on Mus musculus (assay: Antiinflammatory activity against ICR mouse ear edema model assessed as inhibition of xylene-induced edema at 100 mg/kg, po administered 30 mins prior to xylene challenge measured after 2 hrs relative to vehicle-treated control).
Type: functional
Summary of the method: as §1

SMILES	inhibition in vivo at 100 mg/kg
CC(=O)Oc1ccccc1C(=O)O [ASPIRIN]	89.5%

What follows are compounds tested on Mus musculus (assay: Antiinflammatory activity against ICR mouse ear edema model assessed as inhibition of xylene-induced edema at 10 umol/kg, po administered 30 mins prior to xylene challenge measured after 2 hrs relative to vehicle-treated control).
Type: functional
Summary of the method: as §1

SMILES	inhibition in vivo at 10 µmol/kg
CC(=O)OC[C@H]1O[C@H](OC(C)=O)[C@H](NC(=O)[C@H](CC(C)C)NCCC2OCC(C)(C)CO2)[C@@H](OC(C)=O)[C@@H]1OC(C)=O	86.6%
CC(=O)OC[C@H]1O[C@H](OC(C)=O)[C@H](NC(=O)[C@H](C)NCCC2OCC(C)(C)CO2)[C@@H](OC(C)=O)[C@@H]1OC(C)=O	84.2%
CC(C)[C@H](NCCC1OCC(C)(C)CO1)C(=O)N[C@H]1C(O)O[C@H](CO)[C@@H](O)[C@@H]1O (some centres not stated)	85.1%
CC1(C)COC(CCN[C@@H](Cc2ccccc2)C(=O)N[C@H]2[C@@H](OCc3ccccc3)O[C@H](COCc3ccccc3)[C@@H](OCc3ccccc3)[C@@H]2OCc2ccccc2)OC1	87.1%
CC(=O)OC[C@H]1O[C@H](OC(C)=O)[C@H](NC(=O)[C@@H](NCCC2OCC(C)(C)CO2)C(C)C)[C@@H](OC(C)=O)[C@@H]1OC(C)=O	70.6%
CC1(C)COC(CCN[C@@H](Cc2c[nH]c3ccccc23)C(=O)N[C@H]2[C@@H](OCc3ccccc3)O[C@H](COCc3ccccc3)[C@@H](OCc3ccccc3)[C@@H]2OCc2ccccc2)OC1	80.1%
CC(C)C[C@H](NCCC1OCC(C)(C)CO1)C(=O)N[C@H]1C(O)O[C@H](CO)[C@@H](O)[C@@H]1O (some centres not stated)	81.8%
CC1(C)COC(CCN[C@@H](Cc2ccccc2)C(=O)N[C@H]2C(O)O[C@H](CO)[C@@H](O)[C@@H]2O)OC1 (some centres not stated)	81.9%
CC(C)[C@H](NCCC1OCC(C)(C)CO1)C(=O)N[C@H]1[C@@H](OCc2ccccc2)O[C@H](COCc2ccccc2)[C@@H](OCc2ccccc2)[C@@H]1OCc1ccccc1	86.2%
C[C@H](NCCC1OCC(C)(C)CO1)C(=O)N[C@H]1C(O)O[C@H](CO)[C@@H](O)[C@@H]1O (some centres not stated)	86.8%
CC1(C)COC(CCN[C@@H](Cc2c[nH]c3ccccc23)C(=O)N[C@H]2C(O)O[C@H](CO)[C@@H](O)[C@@H]2O)OC1 (some centres not stated)	80.3%
CC(=O)OC[C@H]1O[C@H](OC(C)=O)[C@H](NC(=O)[C@H](Cc2ccccc2)NCCC2OCC(C)(C)CO2)[C@@H](OC(C)=O)[C@@H]1OC(C)=O	86.8%
CC[C@H](C)[C@H](NCCC1OCC(C)(C)CO1)C(=O)N[C@H]1[C@@H](OC(C)=O)O[C@H](COC(C)=O)[C@@H](OC(C)=O)[C@@H]1OC(C)=O	79.8%
CC[C@H](C)[C@H](NCCC1OCC(C)(C)CO1)C(=O)N[C@H]1[C@@H](OCc2ccccc2)O[C@H](COCc2ccccc2)[C@@H](OCc2ccccc2)[C@@H]1OCc1ccccc1	81.6%
CC(=O)OC[C@H]1O[C@H](OC(C)=O)[C@H](NC(=O)[C@H](Cc2c[nH]c3ccccc23)NCCC2OCC(C)(C)CO2)[C@@H](OC(C)=O)[C@@H]1OC(C)=O	80.7%
CC[C@H](C)[C@H](NCCC1OCC(C)(C)CO1)C(=O)N[C@H]1C(O)O[C@H](CO)[C@@H](O)[C@@H]1O (some centres not stated)	88.7%
N[C@H]1C(O)O[C@H](CO)[C@@H](O)[C@@H]1O (some centres not stated) [GLUCOSAMINE HYDROCHLORIDE]	64.3%
C[C@H](NCCC1OCC(C)(C)CO1)C(=O)N[C@H]1[C@@H](OCc2ccccc2)O[C@H](COCc2ccccc2)[C@@H](OCc2ccccc2)[C@@H]1OCc1ccccc1	90.3%
CC(C)C[C@H](NCCC1OCC(C)(C)CO1)C(=O)N[C@H]1[C@@H](OCc2ccccc2)O[C@H](COCc2ccccc2)[C@@H](OCc2ccccc2)[C@@H]1OCc1ccccc1	76.7%
